According to ChEMBL document CHEMBL1153798, “Substituted tetrahydroquinolines as potent allosteric inhibitors of reverse transcriptase and its key mutants” (Bioorg Med Chem Lett, 2009):
pIC50: −log10 of the molar value.

How the values were obtained:
[1] = system: Human immunodeficiency virus 1; test: Antiviral activity against HIV1 3B infected human MT4 cells assessed as drug level required for 95% inhibition in the presence of 10% fetal bovine serum; format: functional
In short: (§1)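 Spread assay: MT-4 human T-lymphoid cells in RPMI 1640 with either 10% FBS or 50% NHS; CIC95 taken as the concentration blocking >95% of virus spread. Wild-type virus H9IIIB or R8 as stated per line. Geometric mean of at least two determinations, individual values within 25% of the mean.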

[2] = system: Human immunodeficiency virus 1; test: Antiviral activity against HIV1 3B infected human MT4 cells assessed as drug level required for 95% inhibition in the presence of 50% normal human serum; format: functional; in short: as §1
[3] = Inhibition of HIV1 reverse transcriptase K103 mutant

Row | SMILES | ID95 [1] | ID95 [2] | pIC50 [3] | Activity [1] | Activity [2]
1 | O=C(CSC(=O)N1CCCc2cc(Cl)cc(Cl)c21)Nc1ccccc1Cl | 125 nM | 406 nM | – | – | –
2 | N#Cc1ccc(NC(=O)CSC(=O)N2CCCc3cc(Cl)cc(Cl)c32)c(Cl)c1 | – | 1250 nM | 7.85 | – | –
3 | NS(=O)(=O)c1ccc(NC(=O)COC(=O)N2CCCc3cc(Cl)cc(Cl)c32)c(Cl)c1 | – | – | 7.68 | 187 nM | 2.5 µM
4 | NS(=O)(=O)c1ccc(NC(=O)CCC(=O)N2CCCc3cc(Cl)cc(Cl)c32)c(Cl)c1 | – | – | – | 406 nM | 5 µM
5 | Cc1cccc2c1N(C(=O)SCC(=O)Nc1ccc(S(N)(=O)=O)cc1Cl)CCC2 | 47 nM | 219 nM | 8.40 | – | –
6 | NS(=O)(=O)c1ccc(NC(=O)CSC(=O)N2CCCc3cc(Cl)ccc32)c(Cl)c1 | 141 nM | 1250 nM | – | – | –
7 | NS(=O)(=O)c1ccc(NC(=O)CNC(=O)N2CCCc3cc(Cl)cc(Cl)c32)c(Cl)c1 | – | – | – | 562 nM | >10 µM
8 | Cc1cc(C)c(N(C)C(=O)SCC(=O)Nc2ccc(S(N)(=O)=O)cc2Cl)c(C)c1 | – | – | 8.05 | – | –
